The text below walks through data of ChEMBL document CHEMBL1157490, “Imidazopyridines as VLA-4 integrin antagonists” (Bioorg Med Chem Lett, 2008).

A value given as a limit tells only on which side of the number the result lay.

One series addresses Integrin alpha-4/beta-1 (Homo sapiens, UniProt P05556+P13612). The experiment in a line: Inhibition of integrin alpha4beta1 receptor in human whole blood by flow cytometry. In short, it runs like this: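 Human whole blood incubated with 3 mM MnCl2 and streptavidin-FITC, with or without 10 μg/mL biotinylated dimeric hVCAM-mFc. Compound added from tripling dilutions in TBS, 30 min at room temperature with shaking. Red cells lysed, leukocytes pelleted, washed twice in TBS and analysed by flow cytometry for bound VCAM; IC50 derived.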
(A flow cytometer gives signals particle by particle.)

For a further series, the target named is Cytochrome P450 2C9 (Homo sapiens, UniProt P11712). Put plainly: Inhibition of CYP2C9. It is filed as ADME.
The nature of series [1]: Metabolic stability in rat microsomes assessed as intrinsic clearance at 0.5 uM. It is filed as ADME, Microsome.
In the next series the target is T1, Cytochrome P450 1A2 (Homo sapiens, UniProt P05177).
T1 sequence (P05177 whole entry): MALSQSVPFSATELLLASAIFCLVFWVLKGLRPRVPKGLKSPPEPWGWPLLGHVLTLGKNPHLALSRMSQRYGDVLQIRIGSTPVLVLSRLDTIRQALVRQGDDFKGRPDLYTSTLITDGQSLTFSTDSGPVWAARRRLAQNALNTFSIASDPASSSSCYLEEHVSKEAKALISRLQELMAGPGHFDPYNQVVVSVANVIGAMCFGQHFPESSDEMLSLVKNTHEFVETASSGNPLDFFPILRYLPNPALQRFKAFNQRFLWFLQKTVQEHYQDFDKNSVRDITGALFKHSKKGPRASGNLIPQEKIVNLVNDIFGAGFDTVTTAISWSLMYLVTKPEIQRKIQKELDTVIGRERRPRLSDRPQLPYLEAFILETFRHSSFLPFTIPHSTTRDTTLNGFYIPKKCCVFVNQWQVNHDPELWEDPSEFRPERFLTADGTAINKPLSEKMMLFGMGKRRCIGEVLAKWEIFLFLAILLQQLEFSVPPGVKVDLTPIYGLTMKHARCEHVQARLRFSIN
The experiment in a line: Inhibition of CYP1A2. It is filed as ADME.

The target in a further series is Cytochrome P450 2D6 (Homo sapiens, UniProt P10635). The experiment in a line: Inhibition of CYP2D6. It is filed as ADME.
Series [2] can be described thus: Metabolic stability in mouse microsomes assessed as intrinsic clearance at 0.5 uM. It is filed as ADME, Microsome.
Series [3] is described as follows: Metabolic stability in human microsomes assessed as intrinsic clearance at 0.5 uM. It is filed as ADME, Microsome.
In a further series the target is Cytochrome P450 3A4 (Homo sapiens, UniProt P08684). Put plainly: Inhibition of CYP3A4. It is filed as ADME.

A word on the IC50: it is the concentration that gives 50% inhibition. A high value points to weaker potency in that assay. What is called microsomal CLint is a measure of how fast metabolising enzymes remove a compound, apart from limits set by blood flow.

Sequence of Cytochrome P450 3A4 (P08684 whole entry): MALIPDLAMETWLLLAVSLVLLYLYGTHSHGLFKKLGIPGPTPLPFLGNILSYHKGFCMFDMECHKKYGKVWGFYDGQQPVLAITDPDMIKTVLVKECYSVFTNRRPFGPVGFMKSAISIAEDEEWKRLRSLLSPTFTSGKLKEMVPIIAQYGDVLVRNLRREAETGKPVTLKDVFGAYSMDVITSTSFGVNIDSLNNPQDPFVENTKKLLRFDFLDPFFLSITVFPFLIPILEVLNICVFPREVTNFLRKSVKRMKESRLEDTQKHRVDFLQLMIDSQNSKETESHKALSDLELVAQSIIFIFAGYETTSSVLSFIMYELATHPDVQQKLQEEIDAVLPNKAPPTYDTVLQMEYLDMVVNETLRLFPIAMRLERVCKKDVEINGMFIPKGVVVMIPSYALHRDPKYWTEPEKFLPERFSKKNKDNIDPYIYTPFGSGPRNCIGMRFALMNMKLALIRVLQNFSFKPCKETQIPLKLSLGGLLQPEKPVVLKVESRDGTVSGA
Sequence of Cytochrome P450 2C9 (P11712 whole entry): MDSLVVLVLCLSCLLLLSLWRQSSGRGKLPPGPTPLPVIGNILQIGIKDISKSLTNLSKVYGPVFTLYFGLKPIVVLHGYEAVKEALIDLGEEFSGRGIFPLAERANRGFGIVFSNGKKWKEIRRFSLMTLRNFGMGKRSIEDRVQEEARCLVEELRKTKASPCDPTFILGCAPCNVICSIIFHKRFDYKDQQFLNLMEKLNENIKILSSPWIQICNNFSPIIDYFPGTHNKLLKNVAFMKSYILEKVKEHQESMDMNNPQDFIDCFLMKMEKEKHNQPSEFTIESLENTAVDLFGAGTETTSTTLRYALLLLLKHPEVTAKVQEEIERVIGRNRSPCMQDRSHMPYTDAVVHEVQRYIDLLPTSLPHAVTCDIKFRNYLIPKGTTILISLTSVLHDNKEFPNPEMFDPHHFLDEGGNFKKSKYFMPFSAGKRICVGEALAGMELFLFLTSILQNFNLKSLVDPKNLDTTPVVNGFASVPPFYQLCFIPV
Sequence of Integrin alpha-4/beta-1 (P05556 whole entry): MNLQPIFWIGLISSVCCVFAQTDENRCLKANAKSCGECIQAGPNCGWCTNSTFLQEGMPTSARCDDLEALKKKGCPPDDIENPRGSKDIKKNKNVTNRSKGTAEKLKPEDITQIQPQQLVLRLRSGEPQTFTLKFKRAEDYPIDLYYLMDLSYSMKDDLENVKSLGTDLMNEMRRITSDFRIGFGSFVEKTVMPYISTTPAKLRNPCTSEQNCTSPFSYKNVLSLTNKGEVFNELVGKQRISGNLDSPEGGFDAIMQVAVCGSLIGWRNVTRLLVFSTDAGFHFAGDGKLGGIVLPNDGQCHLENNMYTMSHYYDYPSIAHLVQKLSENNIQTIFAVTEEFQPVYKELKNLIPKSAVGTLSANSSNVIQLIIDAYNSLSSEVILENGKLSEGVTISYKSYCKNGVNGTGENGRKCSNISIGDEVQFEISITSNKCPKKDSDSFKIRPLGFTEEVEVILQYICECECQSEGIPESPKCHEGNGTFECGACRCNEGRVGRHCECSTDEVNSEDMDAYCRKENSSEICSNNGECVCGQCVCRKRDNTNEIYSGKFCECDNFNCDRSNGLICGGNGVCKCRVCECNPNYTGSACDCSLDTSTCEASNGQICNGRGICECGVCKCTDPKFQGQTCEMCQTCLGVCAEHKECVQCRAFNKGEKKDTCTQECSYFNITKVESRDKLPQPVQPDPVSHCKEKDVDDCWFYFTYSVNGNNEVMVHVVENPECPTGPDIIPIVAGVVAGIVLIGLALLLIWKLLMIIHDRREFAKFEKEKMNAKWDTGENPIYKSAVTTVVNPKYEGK
Sequence of Integrin alpha-4/beta-1 (P13612 whole entry): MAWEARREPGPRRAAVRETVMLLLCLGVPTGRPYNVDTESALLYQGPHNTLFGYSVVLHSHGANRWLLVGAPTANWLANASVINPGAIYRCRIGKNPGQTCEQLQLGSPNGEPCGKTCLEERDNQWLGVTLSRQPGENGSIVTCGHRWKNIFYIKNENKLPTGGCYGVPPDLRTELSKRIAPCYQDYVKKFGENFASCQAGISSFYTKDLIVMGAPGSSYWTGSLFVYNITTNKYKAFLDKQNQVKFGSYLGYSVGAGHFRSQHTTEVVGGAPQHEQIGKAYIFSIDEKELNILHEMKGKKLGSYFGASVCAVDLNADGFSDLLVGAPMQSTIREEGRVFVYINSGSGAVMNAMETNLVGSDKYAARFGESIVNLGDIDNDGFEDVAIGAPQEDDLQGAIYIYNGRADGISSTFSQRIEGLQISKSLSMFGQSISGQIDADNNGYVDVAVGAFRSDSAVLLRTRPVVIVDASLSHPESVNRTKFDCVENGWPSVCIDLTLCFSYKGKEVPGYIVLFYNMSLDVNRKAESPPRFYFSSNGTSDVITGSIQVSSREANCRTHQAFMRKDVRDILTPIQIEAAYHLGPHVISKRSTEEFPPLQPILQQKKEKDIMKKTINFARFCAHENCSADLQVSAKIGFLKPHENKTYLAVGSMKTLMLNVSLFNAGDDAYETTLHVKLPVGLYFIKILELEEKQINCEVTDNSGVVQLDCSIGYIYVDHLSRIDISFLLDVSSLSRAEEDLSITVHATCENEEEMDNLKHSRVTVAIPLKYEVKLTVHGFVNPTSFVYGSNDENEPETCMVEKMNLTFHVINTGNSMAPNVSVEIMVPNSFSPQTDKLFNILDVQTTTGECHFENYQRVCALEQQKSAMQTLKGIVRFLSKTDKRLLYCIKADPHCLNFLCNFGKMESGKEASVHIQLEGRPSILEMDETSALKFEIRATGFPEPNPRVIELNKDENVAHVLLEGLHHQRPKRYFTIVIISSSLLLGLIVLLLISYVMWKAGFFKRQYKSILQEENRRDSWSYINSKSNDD
Sequence of Cytochrome P450 2D6 (P10635 whole entry): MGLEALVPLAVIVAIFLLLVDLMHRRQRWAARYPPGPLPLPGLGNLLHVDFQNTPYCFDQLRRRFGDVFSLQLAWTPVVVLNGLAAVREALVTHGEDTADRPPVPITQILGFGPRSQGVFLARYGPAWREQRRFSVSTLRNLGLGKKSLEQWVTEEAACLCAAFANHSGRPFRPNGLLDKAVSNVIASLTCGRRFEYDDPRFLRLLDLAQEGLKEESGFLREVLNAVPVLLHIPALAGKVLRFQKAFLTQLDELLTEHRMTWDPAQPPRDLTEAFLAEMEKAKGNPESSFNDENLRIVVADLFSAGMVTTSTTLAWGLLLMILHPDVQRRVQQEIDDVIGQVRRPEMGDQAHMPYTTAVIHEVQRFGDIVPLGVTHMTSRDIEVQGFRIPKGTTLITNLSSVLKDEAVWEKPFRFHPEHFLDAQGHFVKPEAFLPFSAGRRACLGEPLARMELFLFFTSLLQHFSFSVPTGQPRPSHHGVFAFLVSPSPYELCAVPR

In turn, `CSC1=C(N[C@@H](Cc2ccc(-n3c(-c4cccnc4)nc4cccnc43)cc2)C(=O)O)C2(CCCCC2)C1=O` gave an IC50 at Integrin alpha-4/beta-1 of 2 nM.

As for `CNc1ccc(-c2nc3cccnc3n2-c2ccc(C[C@H](NC3=C(Br)C(=O)C34CCCCC4)C(=O)O)cc2)cn1`, on Integrin alpha-4/beta-1, the IC50 was determined as 9 nM.

The molecule `O=C(O)[C@H](Cc1ccc(-n2c(-c3ccc(C(F)(F)F)nc3)nc3cccnc32)cc1)NC1=C(Br)C(=O)C12CCCCC2` yielded a half-inhibitory concentration (IC50) at Integrin alpha-4/beta-1 of 8 nM.

`O=C(O)[C@H](Cc1ccc(-n2c(-c3cccnc3)nc3cccnc32)cc1)NC1=CC(=O)C12CCCCC2` had an IC50 at Integrin alpha-4/beta-1 of 24 nM.

`O=C(O)[C@H](Cc1ccc(-n2c(-c3cccnc3)nc3cnccc32)cc1)NC1=C(Br)C(=O)C12CCCCC2` gave an IC50 against Integrin alpha-4/beta-1 of 236 nM.

As for `O=C(O)[C@H](Cc1ccc(-n2c(C3CCNCC3)nc3cccnc32)cc1)NC1=C(Br)C(=O)C12CCCCC2`, on Integrin alpha-4/beta-1, the IC50 was found to be 13 nM.

On Integrin alpha-4/beta-1, `O=C(O)[C@H](Cc1ccc(-n2c(C3CCCNC3)nc3cccnc32)cc1)NC1=C(Br)C(=O)C12CCCCC2` (stereo partly specified) yielded an IC50 of 6 nM.

In turn, `O=C(O)[C@H](Cc1ccc(-n2c(C3CCCC3)nc3cccnc32)cc1)NC1=C(Br)C(=O)C12CCCCC2` returned an IC50 at Integrin alpha-4/beta-1 of 14 nM.

`N#CCc1nc2cccnc2n1-c1ccc(C[C@H](NC2=C(Br)C(=O)C23CCCCC3)C(=O)O)cc1` yielded a half-maximal inhibitory concentration (IC50) at Integrin alpha-4/beta-1 of 10 nM. The IC50 values of the last two molecules are within 1.5-fold of each other.

In the case of `O=C(O)[C@H](Cc1ccc(-n2c(C3CCCCN3)nc3cccnc32)cc1)NC1=C(Br)C(=O)C12CCCCC2` (stereo partly specified), the concentration for half-maximal inhibition (IC50) against Integrin alpha-4/beta-1 is 3 nM. Against the preceding molecule, the IC50 is about 3.3-fold lower.

With `O=C(O)[C@H](Cc1ccc(-n2c(-c3ccc(Cl)nc3)nc3cccnc32)cc1)NC1=C(Br)C(=O)C12CCCCC2`, the midpoint of inhibition at Integrin alpha-4/beta-1, the IC50, lay at 3 nM.

With `CC1(C)C(=O)C=C1N[C@@H](Cc1ccc(-n2c(-c3cccnc3)nc3cccnc32)cc1)C(=O)O`, at Integrin alpha-4/beta-1, the IC50 was determined as 126 nM.

At Integrin alpha-4/beta-1, `O=C(O)[C@H](Cc1ccc(-n2c(-c3ccccc3)nc3cccnc32)cc1)NC1=C(Br)C(=O)C12CCCCC2` had a half-inhibitory concentration (IC50) of 71 nM.

For the molecule `O=C(O)[C@H](Cc1ccc(-n2c(-c3cccnc3)nc3cc(F)ccc32)cc1)NC1=C(Br)C(=O)C12CCCCC2`, the half-maximal inhibitory concentration (IC50) at Integrin alpha-4/beta-1 was 2680 nM.

As to `O=C(O)[C@H](Cc1ccc(-n2c(C3COCCN3)nc3cccnc32)cc1)NC1=C(Br)C(=O)C12CCCCC2` (stereo partly specified), it took 10 nM to reach half-maximal inhibition at Integrin alpha-4/beta-1 (IC50). Compared with the last molecule, the IC50 is about 270-fold lower.

On Integrin alpha-4/beta-1, `O=C(O)[C@H](Cc1ccc(-n2c(-c3cccnc3)nc3cnccc32)cc1)NC1=CC(=O)C12CCCCC2` registered an IC50 of 1620 nM.

As to `CC1(C)C(=O)C(Cl)=C1N[C@@H](Cc1ccc(-n2c(-c3cccnc3)nc3cccnc32)cc1)C(=O)O`, half-maximal inhibition against Integrin alpha-4/beta-1 (IC50) was put at 19 nM.

On Integrin alpha-4/beta-1, `Cc1nc2cccnc2n1-c1ccc(C[C@H](NC2=C(Br)C(=O)C23CCCCC3)C(=O)O)cc1` gave an IC50 of 570 nM. This IC50 is about 30-fold higher than that of the molecule before.

On to `CN(C)c1ccnc(-c2nc3cccnc3n2-c2ccc(C[C@H](NC3=C(Br)C(=O)C34CCCCC4)C(=O)O)cc2)c1`, for which the IC50 against Integrin alpha-4/beta-1 came out at 46 nM.

`O=C(O)[C@H](Cc1ccc(-n2c(-c3cccnc3)nc3cccnc32)cc1)NC1=C(Cl)C(=O)C12CCCCC2` came in with an IC50 against Integrin alpha-4/beta-1 of 7 nM.

Take `O=C(O)[C@H](Cc1ccc(-n2c(C3(C(F)(F)F)CC3)nc3cccnc32)cc1)NC1=C(Br)C(=O)C12CCCCC2`: the IC50 at Cytochrome P450 2C9 is 8 µM; at Cytochrome P450 1A2, > 100 µM; at Integrin alpha-4/beta-1 it was 2 nM; against Cytochrome P450 2D6 it was > 100 µM; against Cytochrome P450 3A4, 10 µM. For the same molecule, the figures for the intrinsic clearance (microsomal CLint) at 0.5 µM in series [1], in series [2] and in series [3] were 52 µL/min/mg, 15 µL/min/mg and 6 µL/min/mg, respectively.

`O=C(O)[C@H](Cc1ccc(-n2c(C(F)(F)F)nc3cccnc32)cc1)NC1=C(Br)C(=O)C12CCCCC2` yielded an IC50 on Integrin alpha-4/beta-1 of 22 nM.

`O=C(O)[C@H](Cc1ccc(-n2c(-c3ccc(N4CCCCC4)nc3)nc3cccnc32)cc1)NC1=C(Br)C(=O)C12CCCCC2`: on Integrin alpha-4/beta-1, the IC50 came to 83 nM. Against the preceding molecule, the IC50 is about 3.8-fold higher.

For `O=C(O)[C@H](Cc1ccc(-n2c(-c3cccnc3)nc3cccnc32)cc1)NC1=C(Br)C(=O)C12CCCCC2`, the IC50 is 10 µM against Cytochrome P450 2C9; > 100 µM against Cytochrome P450 1A2; 3 nM on Integrin alpha-4/beta-1; > 100 µM at Cytochrome P450 2D6; 62 µM at Cytochrome P450 3A4. The intrinsic clearance (microsomal CLint) at 0.5 µM in series [1] was 48 µL/min/mg; in series [2], 11 µL/min/mg; in series [3], < 1 µL/min/mg.

For `CC1(C)C(=O)C(Br)=C1N[C@@H](Cc1ccc(-n2c(-c3cccnc3)nc3cccnc32)cc1)C(=O)O`, the half-maximal inhibitory concentration (IC50) on Integrin alpha-4/beta-1 was found to be 10 nM.

Regarding `CC(C)Cc1nc2cccnc2n1-c1ccc(C[C@H](NC2=C(Br)C(=O)C23CCCCC3)C(=O)O)cc1`, the IC50 against Integrin alpha-4/beta-1 was 11 nM. This IC50 and that of the molecule before are within 1.5-fold of each other.

At Integrin alpha-4/beta-1, `CC(C)SC1=C(N[C@@H](Cc2ccc(-n3c(-c4cccnc4)nc4cccnc43)cc2)C(=O)O)C2(CCCCC2)C1=O` returned a half-inhibitory concentration (IC50) of 2 nM.

The molecule `CN(C)c1ccc(-c2nc3cccnc3n2-c2ccc(C[C@H](NC3=C(Br)C(=O)C34CCCCC4)C(=O)O)cc2)cn1` came in with an IC50 against Integrin alpha-4/beta-1 of 22 nM.

On Integrin alpha-4/beta-1, `O=C(O)[C@H](Cc1ccc(-n2c(C3CC3)nc3cccnc32)cc1)NC1=C(Br)C(=O)C12CCCCC2` had an IC50 of 95 nM.

Turning to `CSCCc1nc2cccnc2n1-c1ccc(C[C@H](NC2=C(Br)C(=O)C23CCCCC3)C(=O)O)cc1`, it took 11 nM to reach half-maximal inhibition against Integrin alpha-4/beta-1 (IC50).

Molecule `O=C(O)[C@H](Cc1ccc(-n2c(C3CCC3)nc3cccnc32)cc1)NC1=C(Br)C(=O)C12CCCCC2` displayed an IC50 against Integrin alpha-4/beta-1 of 18 nM.

For `CC(C)c1nc2cccnc2n1-c1ccc(C[C@H](NC2=C(Br)C(=O)C23CCCCC3)C(=O)O)cc1`, the IC50 was 18 µM against Cytochrome P450 2C9; > 100 µM against Cytochrome P450 1A2; 9 nM at Integrin alpha-4/beta-1; > 100 µM on Cytochrome P450 2D6; 79 µM at Cytochrome P450 3A4. Also, the intrinsic clearance (microsomal CLint) at 0.5 µM was determined as 38 µL/min/mg in series [1], 14 µL/min/mg in series [2] and 4 µL/min/mg in series [3].

The molecule `O=C(O)[C@H](Cc1ccc(-n2c(CC3CC3)nc3cccnc32)cc1)NC1=C(Br)C(=O)C12CCCCC2` showed an IC50 on Integrin alpha-4/beta-1 of 8 nM.

As for `CC(C)(C)c1nc2cccnc2n1-c1ccc(C[C@H](NC2=C(Br)C(=O)C23CCCCC3)C(=O)O)cc1`, on Integrin alpha-4/beta-1, the 50% inhibitory concentration (IC50) worked out at 3 nM.

Take `O=C(O)[C@H](Cc1ccc(-n2c(-c3cccnc3)nc3cnccc32)cc1)NC1=C(Cl)C(=O)C12CCCCC2`: the concentration for half-maximal inhibition (IC50) on Integrin alpha-4/beta-1 is 504 nM.
